Source: PubChem
Compounds with a hit are over-represented: about 2.3% of the library has one in this group of screens.
TRPC6 inhibitor: mouse TRPC6 channel inhibition; Q61143; AID 2553; HEK293-TRPC6, membrane potential dye, ACh-evoked depolarization; hits give low values; actives 1.1% (n = 310,000); B-score at 10 µM;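 active = B-score under library mean minus 3 SD, initial fluorescence not abnormally high, positive integrated signal ratio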;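 note: B-score derived from integrated fluorescence ratio over the kinetic read; more negative B-score means stronger inhibition of depolarization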
TRPC4 inh: inhibitors of mouse TRPC4 channel. B-score at 10 µM. AID 2247. HEK293 TRPC4beta/mu-opioid, DAMGO-evoked Fluo4 calcium flux; hits give low values. actives 0.39% (n = 300,000). Q9QUQ5;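 active = B-score over 3 SD under the library average, no early fluorescence shift, positive overall ratio signal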
Target sequence (Q9QUQ5 whole entry, looked up): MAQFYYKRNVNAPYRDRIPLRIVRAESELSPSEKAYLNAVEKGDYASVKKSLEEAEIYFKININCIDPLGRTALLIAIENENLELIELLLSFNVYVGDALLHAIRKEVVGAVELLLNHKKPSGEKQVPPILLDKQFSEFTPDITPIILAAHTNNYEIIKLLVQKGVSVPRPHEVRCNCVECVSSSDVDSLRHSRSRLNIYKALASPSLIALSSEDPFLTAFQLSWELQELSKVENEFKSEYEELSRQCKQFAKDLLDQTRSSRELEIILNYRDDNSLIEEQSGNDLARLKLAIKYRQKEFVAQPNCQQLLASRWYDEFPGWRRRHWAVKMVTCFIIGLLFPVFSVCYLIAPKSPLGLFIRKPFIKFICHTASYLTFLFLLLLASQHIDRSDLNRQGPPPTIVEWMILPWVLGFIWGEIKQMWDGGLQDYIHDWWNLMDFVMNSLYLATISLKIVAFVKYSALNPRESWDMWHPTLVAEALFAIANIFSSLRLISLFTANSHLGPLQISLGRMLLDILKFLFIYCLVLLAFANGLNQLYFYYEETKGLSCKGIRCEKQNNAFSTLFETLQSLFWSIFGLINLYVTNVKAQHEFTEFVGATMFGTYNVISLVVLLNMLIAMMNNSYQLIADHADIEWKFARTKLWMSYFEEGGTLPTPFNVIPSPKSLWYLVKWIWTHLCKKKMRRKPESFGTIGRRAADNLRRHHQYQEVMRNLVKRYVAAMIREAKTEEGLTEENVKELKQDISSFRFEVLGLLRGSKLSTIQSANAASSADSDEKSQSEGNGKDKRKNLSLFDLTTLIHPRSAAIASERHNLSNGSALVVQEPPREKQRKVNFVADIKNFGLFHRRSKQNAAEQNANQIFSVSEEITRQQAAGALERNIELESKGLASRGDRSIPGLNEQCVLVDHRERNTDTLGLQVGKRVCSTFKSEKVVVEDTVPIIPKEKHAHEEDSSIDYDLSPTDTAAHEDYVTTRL
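Assay system: TRPC4beta/mu-opioid receptor HEK293 cell line; compound dosing: single concentration per test compound; detection: Fluo4 Ca2+ flux fluorescence; evaluation: per-well B score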
TRPC6 activator: activators of mouse TRPC6 channel. actives 0.13% (n = 310,000). Q61143. B-score at 10 µM. HEK293-TRPC6 membrane potential dye fluorescence; hits give high values;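 active = B-score of the integrated fluorescence ratio above library mean plus 3 SD, and starting fluorescence ratio within library mean plus 5 SD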;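 note: higher score means more depolarization so channel activation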
TRPC4 agonist: opens the mouse TRPC4 cation channel. Q9QUQ5. HEK293 TRPC4beta/mu-opioid, Fluo4 calcium fluorescence; hits give high values. B-score at 10 µM. actives 0.49% (n = 310,000). AID 2237;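 active = B-score above 5 SD of library B-scores, and initial fluorescence ratio not above library mean plus 5 SD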;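 note: positive B-score marks a calcium rise read as TRPC4 activation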
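Test system: HEK293 cells stably co-expressing mouse TRPC4beta and mu-opioid receptor | Schedule: Fluo4 dye loading 45 min at room temperature, 110 s recording | Measured by: Kinetic Fluo4 calcium fluorescence, 5 s baseline at 1 Hz | Evaluation: B score of integrated ratio | Controls: Buffer (low) and maximal DAMGO (high)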
TRPC4 potent: TRPC4 (mouse) allosteric potentiation | actives 0.42% (n = 310,000) | HEK293 TRPC4beta/mu-opioid, DAMGO EC20, Fluo-4 Ca2+ flux; hits give high values | AID 2227 | B-score at 10 µM | Q9QUQ5;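 active = B-score of calcium response area above 5 SD of library B-scores, with initial fluorescence ratio within 5 SD of library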
Numbers stand for hits; . = inactive.

SMILES	TRPC6 inhibitor	TRPC4 inh	TRPC6 activator	TRPC4 agonist	TRPC4 potent
O=[N+]([O-])c1ccc(Cl)c(S(=O)(=O)/N=C(/c2ccccc2)N2CCOCC2)c1	.	.	.	.	.
Cc1noc(C)c1C(=O)NCCc1c(C)[nH]c2ccccc12	.	.	.	.	.
COC(=O)C(Cc1cccc(C)n1)(c1ccccc1)c1ccccc1	.	-7	.	.	.
O=c1c(NCCc2ccc(Cl)cc2)c(-c2ccccc2)c1=O	.	.	.	.	14
NCCCNC(=O)c1cc2ccccc2[nH]1	.	.	.	106	.
O=C(CC(c1ccccc1)c1cc(Cl)ccc1O)N1CCCC1 (stereo not given)	.	.	.	.	.
COc1cc(CN(C)CC2CCCN(CCc3ccccc3F)C2)cc(Cl)c1OC (stereo not given)	.	-6	.	.	.
COC1=C(Nc2ccccc2)C(=O)c2ccccc2C1=O	.	.	.	.	13
CCOC(=O)N1CCN(CC(O)COc2c(C)cccc2C)CC1 (stereo not given)	.	.	.	.	.
Cc1ccc(-c2cc(C(=O)NCCCN3CCOCC3)c3ccccc3n2)cc1C	.	.	.	.	.
COc1ccc2c(c1)c1ncn(CCN3CCCC3)c(=O)c1n2C	.	.	.	.	15
CC1CN(C)C(C)c2c1oc1ccc([N+](=O)[O-])cc21 (stereo not given)	.	.	.	115	.
COc1ccc(C(=O)C2CCCN(Cc3ccc4nonc4c3)C2)c(OC)c1 (stereo not given)	.	-6	.	.	.
O=C(CSc1nnnn1-c1ccc(C(=O)O)cc1)NC1CC1	.	.	.	.	.
COc1ccc(C(=O)NNC(=S)NC(=O)C(C)(C)C)cc1	.	.	.	225	.
CCn1c(N)[n+](CC(=O)Nc2ccc(SC(F)F)cc2)c2ccccc21	.	.	.	156	.
CC1CCCN(S(=O)(=O)c2ccc3[nH]c4c(c3c2)CCCC4)C1 (stereo not given)	.	.	.	.	.
CN(CCNC(=O)CCCOc1cc(=O)n(C)c2ccccc12)Cc1ccccc1	.	.	.	99	.
CCCOc1ccc(C2NC(=S)NC(C)=C2C(=O)c2ccccc2)cc1OC (stereo not given)	.	.	.	.	.
COc1ccc(CCN(C)CCC(=O)Nc2c(C)cc(C)cc2C)cc1OC	.	.	.	111	.
COc1ccccc1C(c1nnnn1C(C)(C)C)N1CCN(Cc2ccncc2)CC1 (stereo not given)	.	.	.	.	.
Cc1ccc2oc(=O)c3cnn(CC(=O)NC4CCN(Cc5ccccc5)CC4)c3c2c1	.	.	.	107	.
CC1CCCCN1CCCNC(=O)c1nn(C)c2c1CSc1ccccc1-2 (stereo not given)	.	-7	.	.	.
Cc1ccc2c(c1)NC(=O)C(CC(=O)NCCCN1CCCCC1C)O2 (stereo not given)	.	.	.	.	.
COc1ccccc1Nc1nc(N)nc(CN2CCC(C)CC2)n1	.	.	.	.	.
SMILES	TRPC6 inhibitor	TRPC4 inh	TRPC6 activator	TRPC4 agonist	TRPC4 potent
CN(C)S(=O)(=O)N1CCN(c2ccc([N+](=O)[O-])c(NC3CC3)c2)CC1	.	.	.	.	10
CCOc1ccc(NS(=O)(=O)c2c(C(=O)N3CCCCCC3)c(C)n(C)c2C)cc1	.	.	.	.	.
Cc1cccc(-n2nc(C)c3c(C(=O)O)cc(-c4cccs4)nc32)c1	.	-6	.	.	.
Cc1ccc(NC(=O)C(NC2CCCC2)c2ccccc2)cc1Cl (stereo not given)	.	.	.	.	.
CCSc1nc2sc3c(c2c(=O)n1-c1ccccc1)CCN(C)C3	.	.	.	.	.
COc1cc2c(cc1NC(=O)C(C)Sc1ccc(NC(C)=O)cc1)oc1ccccc12 (stereo not given)	.	.	.	.	11
CCOc1ccc(CCNC(=O)CN2C(=O)NC3(CCCC3)C2=O)cc1OCC	.	.	.	.	.
CCOc1ccccc1N(C(=O)c1snc(C(N)=O)c1N)C(C(=O)NCc1ccccc1)c1ccc(O)cc1 (stereo not given)	.	-9	.	.	.
O=[N+]([O-])c1cc(C(F)(F)F)ccc1N1CCN(S(=O)(=O)c2ccc3c(c2)CCCC3)CC1	.	.	.	.	.
CNCC(C)COc1ccccc1OCc1ccccc1 (stereo not given)	.	-6	.	.	.
Cc1ccc(C(=O)N(CCCN(C)C)c2nc3ccc(Cl)cc3s2)cc1C	.	.	.	.	.
CCn1c(C)cc(/C=C2/SC(=S)NC2=O)c1C	.	.	.	.	.
Cn1c(=O)n(CCCO)c(=O)c2c1nc1n2CCCN1Cc1ccccc1	.	-6	.	.	.
OC(CNC1CCCc2ccccc21)COc1ccc2ccccc2c1 (stereo not given)	.	.	.	101	.
Cc1cc(Br)cc(C)c1OCCCCN(C)C	.	.	.	.	35
CN(C)S(=O)(=O)c1cccc(NC(=O)COC(=O)CNC(=O)c2cccc([N+](=O)[O-])c2)c1	.	.	.	.	.
CCn1c(SCC(=O)Nc2cccc(C)c2)nc2ccccc2c1=O	.	.	.	.	.
CCOC(=O)[C@@H]1CCNC[C@@H]1c1ccccc1	.	.	.	190	.
Cc1cc(C)nc(NC2=NCC(=O)N2c2cc(Cl)cc(Cl)c2)n1	.	.	.	.	.
COc1ccccc1CC(=O)Nc1ccc2c(c1)C(=O)NC2=O	.	.	.	.	.
Clc1ccc(OCCCNCc2ccccc2)c2ccccc12	.	.	.	56	.
CCN(CC(=O)Nc1ccc2c(c1)OCCO2)C(=O)CSCC(=O)Nc1ccc(C)cc1	.	.	.	.	.
Clc1ccc(CONc2ncnc3nonc23)c(Cl)c1	.	.	.	.	30
CCOC(=O)N1CCN(C(=O)Nc2cccc3ccccc23)CC1	.	.	.	.	.
COc1nc(Nc2cccc(F)c2)nc(OC)n1	.	.	.	.	.
C#Cc1ccc(CN2CCN(CCc3ccccc3)C(CCO)C2)cc1 (stereo not given)	.	.	.	43	.
CCOC(=O)c1ccc(NC(=S)N2CCN(C(=O)C3CCCO3)CC2)cc1 (stereo not given)	.	.	.	.	.
